# Laboratory results reported in ChEMBL document CHEMBL4513216, “Probing the Open Global Health Chemical Diversity Library for Multistage-Active Starting Points for Next-Generation Antimalarials” (ACS Infect Dis, 2020).
# Assay: Toxicity liver stage against HepG2, at 10uM
# Format: cell-based
# Set-up: test concentration 10 uM, cell line HepG2-A16-CD81EGFP
# Settings: human, HepG2-A16-CD81EGFP cells; read-out: INHIBITION
# Summary of the method: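 Uninfected HepG2-A16-CD81EGFP cells, 3 × 10^3 per well, 1536-well, plated on prespotted compound at 10 μM final, parasite-free screening media added to match infected plates; puromycin 10 μM positive, DMSO 0.5% negative; run in parallel with 48 h PbLuc assay at 37 °C, 5% CO2; viability by CellTiter-Glo luminescence, normalized to controls.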
row,SMILES,cytotoxicity at 10 µM [%]
1,Oc1ccc(N2CCN(Cc3cc4c(cc3Br)OCCO4)CC2)cc1,6.87
2,CC[C@H]1CN(S(=O)(=O)c2ccc(OC)cc2)CC[C@H]1CC(=O)O,7.28
3,Oc1cccc(-c2cc(CC3(N(CC4CC4)CC4CC4)COC3)no2)c1,6.15
4,COc1ccc(OC)c(Sc2ncccc2C(=O)NCC2CC2)c1,20.7
5,CC(C)(Oc1ccc(C(N)=O)cc1)C(=O)N(CCC#N)C1CC1,1.58
6,COc1ccc(CC(=O)Nc2ccc3ncn(C)c(=O)c3c2)cc1,1.29
7,COCCc1noc(C2CCN(S(=O)(=O)c3cccs3)CC2)n1,7.51
8,Cn1cnnc1S(=O)(=O)C1CCN(C(=O)c2ccsc2)CC1,6.81
9,Cc1ccsc1C(=O)N1CC2CC1(C(=O)NCC1CC1)C2,-4.78
10,NC(=O)N1C[C@@H]2CN(C(=O)c3ccco3)C[C@@H]2C1,-2.54
11,CCCN1CCC2(C1)c1ccccc1S(=O)(=O)N2Cc1ccc(F)cc1 (centres undefined),18.3
12,O=C(O)c1cc(-c2ccn(CC3CC3)n2)n2ccccc12,13.2
13,Cc1cc(C(=O)N2CC[C@@H]3CO[C@@H](CN4CCCC4)[C@@H]3C2)no1,7.61
14,CC(C)NC(=O)C1Cc2nc(-c3ccsc3)sc2N1CC1CC1 (centres undefined),6.61
15,O=C(c1ccc[nH]1)N1CCN(Cc2ccncc2)c2ncccc2C1,10.1
16,O=C(c1cnccn1)N1CCC2(CCN(Cc3ccsc3)C2)CC1,-3.33
17,CN1CCN(C(=O)[C@@H]2C[C@@H]3CCN(c4cccc(F)c4)C[C@H]3O2)CC1,-6.22
18,O=C(c1ccncc1)N1CCN2C[C@H](Oc3cncnc3)C[C@H]2C1,8.7
19,CN(C)c1ncc(-c2cc(C(=O)O)n(CC3CC3)c2)cn1,-9.23
20,CN(Cc1ccco1)C[C@H]1OC[C@@H]2CCN(Cc3nccs3)C[C@@H]21,-5.9
21,Cc1oncc1C(=O)N1CCC2(CC1)CC(c1ccccc1)C(=O)N2C (centres undefined),-14.5
22,Cn1cc(CN2CC3(CCN(C(=O)c4cscn4)C3)C2)cn1,-11.9

row,SMILES,cytotoxicity at 10 µM [%]
1,Nc1nnnn1NCc1cccc2ccccc12,10.4
2,CC1(c2nccs2)CCN(C(=O)CCN2CCOCC2)CC1,2.97
3,COCC(=O)N1CCCC(C)(c2nncn2C)C1 (centres undefined),4.08
4,CNC(=O)CCc1cc(C)nc(C2CCN(CC(=O)N(C)C)CC2)c1,2.9
5,Cc1ccsc1CN(CCCO)Cc1nc2ccccc2[nH]1,-21.3
6,CN1CCNC(Cc2ccc(-c3ccccc3)cc2)C1=O (centres undefined),-41.9
7,Cc1n[nH]c(C)c1-c1cnc(CC2CCN(C(C)C)CC2)cn1,22.3
8,CCN(Cc1ccncc1)CC1(O)CCN(C(=O)c2ccccc2C)C1 (centres undefined),-22
9,CC1CCN(CCNCc2cc(-c3ccccc3)cn3nnnc23)CC1,-20.4
10,Nc1nc2nc(C3CCN(C(=O)c4cscn4)C3)ccc2s1 (centres undefined),-5.72
11,CNc1cc(CNC(=O)c2ccccc2OC)nc(-c2ccncc2)n1,-13.7
12,CC1CCCCN1c1nc2c(c(=O)[nH]1)CCN(Cc1ccccc1O)C2 (centres undefined),-1.97
13,CNc1cncc(C2CCCN2C(=O)Cn2c(=O)oc3ccccc32)n1 (centres undefined),-6.14
14,CC(C)NC(=O)CN(C)C(=O)c1c(Br)c2ccccc2n1C,4.61
15,CCN(CC(=O)NC(C)(C)C)Cc1cccc2c1OCCO2,-18.7
16,CN(C)CC1CCCCN1C(=O)c1ccc(N2CCOCC2)cc1 (centres undefined),-0.0679
17,CCN(C)S(=O)(=O)NCC(O)c1c(Cl)cccc1Cl (centres undefined),8.17
18,CCC(C)CS(=O)(=O)NCCc1csc(N2CCCC2)n1 (centres undefined),1.28
19,Cc1ccc(Br)cc1S(=O)(=O)NCCc1nnc[nH]1,-5.89
20,Cc1cc(C)n(C2CCCN(C(=O)c3ccnc(N(C)C)c3)C2)n1 (centres undefined),1.9
21,CCOc1ccc(Cl)c(C(=O)N2CCCC(N3CCCC3)C2)n1 (centres undefined),8.29
22,CN(C)c1ccc(C(=O)N2CCCC2c2cnn(C)c2)nn1 (centres undefined),-10.3

row,SMILES,cytotoxicity at 10 µM [%]
1,CCCC(NC(=O)c1cncc(C)c1)c1nnn[nH]1 (centres undefined),-15.5
2,CC(C)c1nc(S(=O)(=O)N(C)c2cc(F)ccc2F)c[nH]1,13.9
3,CNS(=O)(=O)c1cccc(C(C)NCc2nccn2C(C)C)c1 (centres undefined),-12.6
4,CC(=O)c1cccc(OCCCC(=O)N(C)Cc2cccc(O)c2)c1,-4.58
5,Cc1noc(C)c1CCCNC(=O)Nc1ccc2c(c1)COC2,3.27
6,CNc1nc(N2CCN(C)C(CCO)C2)nc2c1CCC2 (centres undefined),2.66
7,CCCc1nnc(N2CCC(N3CCCCCC3)CC2)o1,-15.3
8,COc1cc(N2CCN(Cc3ccsc3)C(CCO)C2)nc(N)n1 (centres undefined),2.45
9,Cc1ccc(-c2ncc(C(=O)N3CCN4CCCCC4C3)c(O)n2)cc1 (centres undefined),-7.82
10,COCCn1cnnc1CN(C)c1nc(N)nc2c1CCCC2,-6.98
11,CCN(CC)CCN(C)c1nc(-c2ccc(Cl)cc2)nc2c1CNC2,1.78
12,O=S1(=O)C[C@@H]2[C@H](C1)N(Cc1cccc(O)c1)CCN2CC1CC1,1.79
13,CCCc1cc(C(=O)NC2CCCCNC2=O)[nH]n1 (centres undefined),0.828
14,Cc1nnc(CN(C)C2CCN(c3cccc(-c4cscn4)c3)CC2)o1,-7.3
15,Cc1ccn(CC(=O)N2CC[C@@H](c3ccc4ccccc4c3)[C@H](O)C2)n1,5.02
16,N#Cc1ccccc1C(=O)NCCC1CN(Cc2ccco2)CCO1 (centres undefined),-7.25
17,CCOc1ccnc(NCCc2nc(C)cc(=O)[nH]2)n1,-6.73
18,Cc1cnc(NCC(C)(C)N2CCCCC2)nc1,-2.69
19,O=C(C1CCC1)N1CCN(C(=O)c2cnccn2)[C@H]2CS(=O)(=O)C[C@H]21,-10.8
20,CC(C)(C)c1ncc2c(n1)CN(C(=O)c1ccc(-c3nc[nH]n3)cc1)C2,-16.8
21,Cc1ccc(OC2(C(=O)O)CCN(C(=O)c3nc(C)oc3C)CC2)cn1,-9.41
22,CCC(NC(=O)C1CCN(S(C)(=O)=O)CC1)c1ccc(OC)c(C)c1 (centres undefined),-10

row,SMILES,cytotoxicity at 10 µM [%]
1,N#Cc1cc2c(nc1O)CCCCC2,-6.88
2,Cc1ncccc1O[C@H]1CCN(C(=O)c2cccs2)CC[C@@H]1O,0.719
3,COCCN1CCC(NCc2ccc(Cl)cc2)C1 (centres undefined),-5.56
4,NC(=O)C1CCN(C(=O)c2ccn(-c3cccc(F)c3)n2)C1 (centres undefined),-3.05
5,COc1ccc(C(CNC(=O)NCc2csc(C)n2)N(C)C)cc1 (centres undefined),-5.59
6,CCS(=O)(=O)NCCCNCc1c(C)nn(C)c1N(C)C,-9.66
7,Cc1cc(C)c(CNC(=O)NCC2COCCO2)c(=O)[nH]1 (centres undefined),-3.81
8,Cc1cnn(CCC(=O)N2CCN(c3nccs3)CC2)c1,-8.03
9,c1ccc(Cc2nc(CN3CCCC3Cn3cncn3)cs2)cc1 (centres undefined),-2.54
10,Cc1cc(C(=O)N2CCCC2c2c(C)nn(C)c2C)no1 (centres undefined),-2.57
11,CCc1ocnc1C(=O)N1CCOC(c2nc(C)n[nH]2)C1 (centres undefined),-12
12,CCN1CCC(NC(=O)CN2CC(n3nc(C)cc3C)C2)CC1,-4.44
13,CC(C)Cc1nc(CN2CCN(CC(O)c3ccccc3)CC2)no1 (centres undefined),-14.4
14,CCc1n[nH]c(C2CN(C(=O)c3ccnc(C)n3)CCO2)n1 (centres undefined),-7.06
15,Cc1nn(C)c(N(C)C)c1CNC(C)COc1ccccc1F (centres undefined),-14.1
16,Cc1nn(C)c(C)c1C1CCCN1Cc1nc(N)c2ccccc2n1 (centres undefined),-16
17,CC(C)(C)C(=O)NCCC(=O)NCCc1ccn(-c2ccccc2)n1,-8.89
18,CCc1nc(C2CCCN(C(=O)c3ccc(Cl)cc3)C2)no1 (centres undefined),5.71
19,CCc1nc(CNCC2CCCN2c2cccnn2)no1 (centres undefined),-12.6
20,O=C(COc1cccnc1)N1CCCC(n2cccn2)C1 (centres undefined),-1.92
21,Cc1nc(C)n(C2CCCN(C(=O)c3nc(C)n4ccccc34)C2)n1 (centres undefined),-10.9
22,CC(C)c1nc(CN2CCC(CO)CC2)cs1,-20.1

row,SMILES,cytotoxicity at 10 µM [%]
1,O=C(Nc1cc(F)ccc1OCC1CCCO1)c1ccoc1 (centres undefined),4.43
2,COCCn1cc(C(=O)N2CCCC(n3cncn3)C2)ccc1=O (centres undefined),-2.38
3,Cc1cc(CN(C)C(=O)NCC2CCS(=O)(=O)C2)no1 (centres undefined),-0.874
4,O=C(NCCc1ccsc1)Nc1cccnc1N1CCCC1,-6.78
5,CN1CCC/C1=N\S(=O)(=O)c1ccc(NC(=O)c2cccs2)cc1,-3.34
6,COc1ccc(F)cc1-c1ccccc1CC1CNCCNC1=O (centres undefined),3.48
7,Cn1ccc(C(=O)NC2CCC23CCN(Cc2cccnc2)CC3)c1 (centres undefined),-12.1
8,CC(C)NC(=O)[C@H]1C[C@@H]2[C@@H](C1)OCCN2Cc1ccccn1,6.62
9,O=C(c1ccnnc1)N1CCN(Cc2ccncc2)c2ncccc2C1,-0.201
10,C[C@H]1C(=O)NC[C@H]2CN(Cc3cccc(F)c3)C[C@H]21,0.964
11,Cc1ccnc(OC[C@@]23CCO[C@@H]2CCN(c2ncccn2)C3)n1,4.86
12,COC[C@@]12CCO[C@@H]1CCN(Cc1ccccc1F)C2,-12.9
13,N#Cc1cccc(CN2CC[C@@H]3CO[C@@H](CN4CCCC4)[C@@H]3C2)c1,-0.159
14,Cc1noc(C)c1CN1CCN(CCN(C)C)c2ncccc2C1,7.83
15,O=C1CCC2(CCCN(CCc3ccccc3)C2)N1Cc1cccnc1 (centres undefined),4.05
16,O=C([C@H]1C[C@@H]2CCN(c3cccc(F)c3)C[C@H]2O1)N1CCCCO1,1.67
17,O=C(c1ccco1)N1C[C@@H]2OCCN(CCN3CCCC3)[C@@H]2C1,1.54
18,COCCN1CCCC12CCN(c1ncccn1)CC2,11.4
19,CC(C)n1nc(Cn2cccc2)c2c1CN(C1CCOCC1)C2,7.55
20,CN(C)[C@@H]1CCN(C(=O)NC2CCCC2)[C@H]1Cc1ccncc1,5.83
21,Cc1cccc(-n2cc3nc(N4CCC(C)CC4)[nH]cc-3c2=O)c1,0.738
